Source: PMC5226292 (Pharmacology Research & Perspectives, 2016)
Entries after “also recorded” stand apart in the source; their conditions may differ.

Legend:
[1] = system: STZ-treated DIO mice; assay: Glycemic control in STZ-treated DIO mice; assay type: in vivo, mouse; conditions: for glucose AUC during OGTTs on days 7 and 14: oral once daily, LY2881835 30 mg/kg, sitagliptin 3 mg/kg
Procedure, shortened: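 Male DIO mice aged 5–6 months got IP streptozotocin 50 mg/kg twice in one week. Two weeks later, mice with 9 am glucose of 180–300 mg/dL were randomized by body weight and glucose. Dosing was oral, once daily for 16 days: test compound 30 mg/kg given 30 min and sitagliptin 3 mg/kg 60 min before OGTTs on days 1, 7 and 14. Glucose was sampled at 0–120 min and glucose AUC calculated; 7 per group, with age-matched non-STZ mice included.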

[2] = system: nuclear hormone receptors, other G-protein-coupled receptors (GPCRs) and enzyme targets; assay: Broad range of assays: nuclear hormone receptors, other GPCRs and enzyme targets; conditions: data not shown
[3] = system: normal ICR mice; assay: IPGTT in lean ICR mice; assay type: in vivo, mouse
Procedure, shortened: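 Male ICR mice aged 9-10 weeks were fasted overnight (about 1600 to 0800) and randomized by fasting glucose and body weight. Test compound or vehicle (0.5% methylcellulose/0.25% Tween-80) was given orally 60 min before IP glucose. Serum was sampled at 0, 3, 6 and 15 min and assayed with a Mesoscale rat/mouse insulin kit.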

[4] = system: primary islets from GPR40 KO mice; assay: Insulin secretion from isolated GPR40 KO mouse islets; assay type: cell-based; conditions: 11.2 mmol/L glucose, 90 min
Procedure, shortened: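 Islets from 2–3-month-old male GPR40 KO mice were purified on a Histopaque-1100 gradient and cultured overnight in RPMI-1640 with 10% FBS and antibiotics. They were preincubated 30 min in EBSS with 0.1% BSA and 2.8 mmol/L glucose. Islets were then incubated 90 min with 2.8 or 11.2 mmol/L glucose plus rising test compound levels (6 batches of 4 islets per condition). Linoleic acid and GLP-1(7-36) amide served as controls. Insulin was measured by ECL, expressed as fold over vehicle, and compared by ANOVA with Dunnett's test.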

[5] = system: primary islets from WT mice; assay: Insulin secretion from isolated WT mouse islets; assay type: cell-based; conditions: 11.2 mmol/L glucose, 90 min
Procedure, shortened: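 Islets came from 2-3-month-old male wild-type C57BL/6 mice and were purified on a Histopaque-1100 gradient. They were exposed to test compound, or linoleic acid as reference ligand, in 11.2 mmol/L glucose. Insulin secretion is expressed as fold over vehicle, analysed by ANOVA with Dunnett's comparison.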

[6] = system: GPR40 KO mice; assay: OGTT in GPR40 KO mice; assay type: in vivo, mouse; conditions: oral 30 mg/kg, 60 min before OGTT, versus vehicle
Procedure, shortened: (§1)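 Chow-fed male mice aged 2–3 months (WT, GPR40 KO or GPR120 KO) were fasted overnight from about 1600 and randomized at about 0800 by fasting glucose and body weight. Oral test compound 30 mg/kg or vehicle (0.5% methylcellulose, 0.25% Tween-80) was given 60 min before oral glucose 2 g/kg. Tail-blood glucose was read by glucometer at 0, 15, 30, 60 and 120 min, averaging two readings, and analysed by repeated-measures ANOVA.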

[7] = target: hGPR40 (Homo sapiens, UniProt O14842); assay: Calcium flux assay; assay type: cell-based
[8] = system: diet-induced obese (DIO) mice; assay: Glycemic control in DIO mice; assay type: in vivo, mouse; conditions: oral 10 mg/kg once daily
Procedure, shortened: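 Male DIO mice aged 5–6 months were acclimated for 2 weeks and randomized by body weight and fasting blood glucose. They received oral test compound at 10 mg/kg or vehicle (0.5% methylcellulose, 0.25% Tween-80) once daily for 15 days, dosed 60 min before oral glucose. OGTTs on days 1 and 15 sampled tail blood at 0, 15, 30, 60 and 120 min by glucometer, averaging two readings.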

[9] = Compound exposure in lean mice; assay type: in vivo, mouse; conditions: single oral dose 10 mg/kg, over 8 h
Procedure, shortened: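 Male ICR mice; single oral dose in 0.5% methylcellulose/0.25% Tween-80. EDTA-plasma collected by retro-orbital bleed at 0.5, 1, 2, 4 and 8 h post-dose. Total circulating test compound measured by LC-MS.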

[10] = system: WT mice; assay: OGTT in WT mice; assay type: in vivo, mouse; conditions: oral 30 mg/kg, 60 min before OGTT, versus vehicle
Procedure, shortened: as §1

[11] = system: individuals with T2D; conditions: oral, 12 weeks, ref Araki et al. 2012, Burant et al. 2012; cited from earlier work
[12] = system: Zucker fa/fa rats; assay: Glycemic control in fatty Zucker fa/fa rats; assay type: in vivo, rat; conditions: oral once daily, LY2881835 1 mg/kg, rosiglitazone 3 mg/kg
Procedure, shortened: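 Male Zucker fa/fa rats aged 2–3 months were acclimated for 2 weeks and randomized by body weight and glucose (n = 6/group). Test compound 1 mg/kg, rosiglitazone 3 mg/kg or vehicle was given orally once daily for 21 days. OGTTs on days 1 and 21 sampled blood at 0, 10, 20, 40 and 60 min, averaging two readings. Age-matched lean rats were included.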

Sequence of hGPR40 (O14842 whole entry): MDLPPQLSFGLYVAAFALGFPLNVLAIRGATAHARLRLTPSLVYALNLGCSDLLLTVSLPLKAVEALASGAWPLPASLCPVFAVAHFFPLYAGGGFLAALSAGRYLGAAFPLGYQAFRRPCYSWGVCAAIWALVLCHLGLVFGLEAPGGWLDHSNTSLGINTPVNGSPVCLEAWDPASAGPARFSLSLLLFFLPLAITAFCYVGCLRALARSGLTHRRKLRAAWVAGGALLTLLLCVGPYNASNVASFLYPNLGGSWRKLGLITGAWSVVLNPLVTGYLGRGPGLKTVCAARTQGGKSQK

Compound: CC#C[C@@H](CC(=O)O)c1ccc(OCc2ccc(CN3CCC4(C=Cc5ccccc54)CC3)cc2)cc1 [LY2881835, (3S)‐3‐(4‐{[4‐(1′H‐spiro[indene‐1,4′‐piperidin]‐1′‐ylmethyl)benzyl]oxy}phenyl)hex‐4‐ynoic acid]
- blood glucose during OGTT after a single treatment ([1]; oral 30 mg/kg, day 1): lowered blood glucose
- glucose AUC during OGTTs on days 7 and 14 [1]: Results are similar
- signals in assay systems not expressing GPR40 [2]: No positive signals were detected
- insulin AUC during IPGTT ([3]; oral 10 mg/kg dose group, versus vehicle): statistically significant enhancement in insulin AUC
- insulin secretion during IPGTT ([3]; oral 0.3, 1, 3 and 10 mg/kg, 60 min before IP glucose 2 g/kg): clear dose‐dependent enhancement in insulin secretion
- insulin secretion in GPR40 KO primary islets [4]: Enhanced insulin secretion was absent; also recorded: No insulin secretion
- insulin secretion in WT primary islets [5]: statistically significant increase in insulin secretion
- glucose levels during OGTT [6]: had no effect on glucose levels
- EC50 [7]: 164 ± 94 nM
- hypoglycemia [8]: no evidence of hypoglycemia was observed
- fasting glucose levels at time 0 of the OGTTs ([8]; 60 min after administration): significantly reduced
- glucose levels during OGTTs ([8]; OGTTs on days 1 and 15): Significant reductions in glucose levels
- plasma concentration time course [9]: peaked and remained elevated at 15, 30, and 60 min followed by a slight decrease in levels throughout the 8 h study
- glucose levels during OGTT [10]: significant glucose lowering

Compound: Cc1cc(OCCCS(C)(=O)=O)cc(C)c1-c1cccc(COc2ccc3c(c2)OC[C@H]3CC(=O)O)c1 [TAK‐875]
- HbA1c reduction [11]: superior to historical data with DPPIV inhibitors and comparable with that of sulfonylureas

Compound: CCCCC/C=C\C/C=C\CCCCCCCC(=O)O [linoleic acid, reference compound]
- insulin secretion in GPR40 KO primary islets [4]: a reduction in insulin secretion was seen
- insulin secretion in GPR40 KO primary islets ([4]; listed as LA): No insulin secretion

Compound: CN(CCOc1ccc(CC2SC(=O)NC2=O)cc1)c1ccccn1 (stereo not shown) [rosiglitazone, Rosiglitazone]
- blood glucose during OGTT on day 1 [12]: no glucose lowering

Compound: N[C@@H](CC(=O)N1CCn2c(nnc2C(F)(F)F)C1)Cc1cc(F)c(F)cc1F [sitagliptin, reference compound]
- glucose AUC during OGTTs on days 7 and 14 [1]: Results are similar
